The source of these data is PubChem BioAssay.

The source made the active and inactive calls.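 The calls were made as follows, unless noted: active = viability at or under a set limit in both replicates, limit being median viability minus 3 SD (cut at about 48% in these data, passing the limit was not always enough); inconclusive = at or under the limit in just one replicate; inactive = at or above the limit in both replicates.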

Experiment [1] in a line: Her2 expression decrease, cell viability multiplex – SKBR3 breast tumor cells, AlphaScreen, ATP viability, primary screen (AID 461;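 active = Her2 level under about 52% in both replicate screens, with viability over 70% of control, limit read from the data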;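 as to Her2 level: lower value means less Her2 protein in the cells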;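 as to viability: percent of carrier control wells set as 100% viability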). The settings on record: SKBR3 Her2 protein level, 18-24 h, measured here: SKBR3 viability, ATP luminescence, at 10 µM.
In experiment [2] the target is Receptor tyrosine-protein kinase erbB-2 (Homo sapiens) (UniProt P04626). Described as above. Conditions: 18-24 h, at 10 µM, stronger effect = lower value.
Chain of Receptor tyrosine-protein kinase erbB-2 (Homo sapiens) (P04626 whole entry, looked up): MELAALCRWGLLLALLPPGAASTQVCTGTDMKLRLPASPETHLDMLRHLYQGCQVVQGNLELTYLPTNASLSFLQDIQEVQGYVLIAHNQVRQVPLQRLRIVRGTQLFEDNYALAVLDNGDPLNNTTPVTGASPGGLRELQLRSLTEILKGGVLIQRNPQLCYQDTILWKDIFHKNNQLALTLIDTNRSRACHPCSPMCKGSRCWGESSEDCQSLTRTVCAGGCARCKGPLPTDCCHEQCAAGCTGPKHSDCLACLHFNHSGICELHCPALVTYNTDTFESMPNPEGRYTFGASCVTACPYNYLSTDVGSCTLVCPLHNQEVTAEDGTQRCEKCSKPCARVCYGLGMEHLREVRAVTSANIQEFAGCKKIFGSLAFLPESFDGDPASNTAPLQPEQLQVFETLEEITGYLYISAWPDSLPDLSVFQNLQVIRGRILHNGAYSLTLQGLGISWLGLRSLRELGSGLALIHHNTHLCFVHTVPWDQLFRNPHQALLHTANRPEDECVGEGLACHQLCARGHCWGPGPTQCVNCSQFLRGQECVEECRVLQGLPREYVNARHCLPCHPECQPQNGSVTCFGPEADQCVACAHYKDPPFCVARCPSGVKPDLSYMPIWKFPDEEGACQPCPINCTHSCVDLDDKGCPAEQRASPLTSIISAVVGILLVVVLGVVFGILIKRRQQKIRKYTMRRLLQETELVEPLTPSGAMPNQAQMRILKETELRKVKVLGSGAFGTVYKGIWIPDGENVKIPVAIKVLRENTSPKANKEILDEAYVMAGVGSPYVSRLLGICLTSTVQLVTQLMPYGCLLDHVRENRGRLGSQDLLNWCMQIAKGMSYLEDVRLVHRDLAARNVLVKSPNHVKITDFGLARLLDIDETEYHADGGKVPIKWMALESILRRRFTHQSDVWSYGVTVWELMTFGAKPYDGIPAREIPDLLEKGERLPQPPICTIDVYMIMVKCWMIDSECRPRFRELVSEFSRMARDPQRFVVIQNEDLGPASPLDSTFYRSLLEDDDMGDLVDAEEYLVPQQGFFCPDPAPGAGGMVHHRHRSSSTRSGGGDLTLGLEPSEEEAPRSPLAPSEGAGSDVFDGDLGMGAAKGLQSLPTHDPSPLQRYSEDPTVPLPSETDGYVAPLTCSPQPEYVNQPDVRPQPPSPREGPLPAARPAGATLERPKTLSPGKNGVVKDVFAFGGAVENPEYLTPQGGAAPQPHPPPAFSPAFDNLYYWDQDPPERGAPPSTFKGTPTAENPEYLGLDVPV
A short description of experiment [3]: reduced viability of SK-BR-3 breast cancer cells – cell-based, 24 h, human, pilot screen (AID 572;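 active = viability at or below 10% of carrier control in both of two separate runs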;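 also: compound exposure lasted between 18 and 24 h rather than exactly 24 h; 100% = carrier-treated control wells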). The settings on record: SK-BR-3 viability, CellTiter-Glo luminescence, at 10 µM, stronger effect = lower value. (In general: Cellular ATP, detected with luciferase, serves as a proxy for viable cell number.)
Experiment [4] is described as follows: HUVEC growth inhibition – cell-based, human, primary screen (AID 575;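 active = viability at or below 30% in both replicate assays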;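 also: 100% = median of untreated cell wells with 0.1% DMSO on each plate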). Conditions: HUVEC proliferation, CellTiter-Glo luminescence, 72 h; at 10 µM; stronger effect = lower value. Put shortly: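 System – primary HUVEC, no more than 12 passages · Medium – Low-serum (2% FBS) EBM, supplemented · Times – 72 h exposure, 37 °C, 5% CO2, 30 min RT equilibration · Measured by – luminescent ATP assay · Read-out – % viability relative to median vehicle-well signal on each plate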

Experiment [5] in a line: H69AR cell proliferation blockers – human, duplicate replicates, primary screen (AID 580).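 Also: 100% = mean luminescence of untreated wells and 0% = no signal.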 The settings on record: H69AR lung tumor cells viability, ATP luminescence, 72 h; at 10 µM; stronger effect = lower value.
Experiment [6] is described as follows: MRP1 drug-resistance reversers in H69AR cells – cell-based, doxorubicin co-treatment, pilot screen (AID 601;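 active = viability loss from added drug above about 55%, and viability with drug at most 40%, in both replicates, limit read from the data, passing the limit was not always enough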). Conditions: CellTiter-Glo, 72 h, at 10 µM; for differential viability (reversal): stronger effect = higher value.
The nature of experiment [7]: yeast transport mutant growth inhibition pilot in 384-well plates, post-Golgi transport modulator project (AID 636; in the data active = inhibition above about 31%). Conditions: absorbance 615 nm, about 18 h, stronger effect = higher value.
A short description of experiment [8]: growth suppression of yeast trafficking mutant, preliminary HTS, modulators of trafficking downstream of Golgi apparatus project, 1536-format plate, OD 615 nm (AID 637; in the data active = inhibition above about 30%). The settings on record: yeast transport mutant growth, absorbance 615 nm, 18 h; stronger effect = higher value.
Where [9] appears, read: H69AR cells + 2 uM doxorubicin, measured here: viability with 2 uM doxorubicin, stronger effect = lower value.
[10] abbreviates: H69AR cells, compound alone cytotoxicity.

With `CCOc1ccc(NC(=O)CN(C)CC(=O)NC2CCCc3ccccc32)cc1OCC` (stereo not given), the viability (in general, a read-out of living cells in per cent, often relative to untreated cells) was 83% in experiment [1]; 83% (inactive) in experiment [3]; 100% (inactive) in experiment [4]; 89.9% (inactive) in experiment [5]; 97.3% in experiment [6] (setting [9]); 89.9% in experiment [6] (setting [10]). The Her2 level in experiment [2] was 88.5% (inactive). The differential viability (reversal) in experiment [6] (H69AR cells + 2 uM doxorubicin) was -7.38% (inactive). Moreover, the inhibition (as a rule, the change of the read-out against control, counted positive when it falls) in experiment [7] is -0.38% (inactive); in experiment [8], 0.33% (inactive).

Regarding `CCOC(=O)C1CCCN(c2c(NCc3ccco3)c(=O)c2=O)C1` (stereo not given), the viability was 94% in experiment [1]; 94% (inactive) in experiment [3]; 83.3% (inactive) in experiment [4]; 94.3% (inactive) in experiment [5]; 82.6% in experiment [6] (setting [9]); 94.3% in experiment [6] (setting [10]). For the same molecule, the Her2 level in experiment [2] was 108% (inactive). Moreover, the differential viability (reversal) in experiment [6] (H69AR cells + 2 uM doxorubicin) was 11.7% (inactive). Further, the inhibition in experiment [7] was 2% (inactive); in experiment [8], -6.07% (inactive).

On to `CN(C(=O)c1ccc2c(=O)n3c(nc2c1)CCCCC3)c1ccccc1`, for which the viability in experiment [1] was 96.5%; in experiment [3] it was 96.5% (inactive); in experiment [4], 97.5% (inactive); in experiment [5], 102% (inactive); in experiment [6] (setting [9]) it was 101%; in experiment [6] (setting [10]), 102%. Besides, the Her2 level in experiment [2] was 91% (inactive). For the same molecule, the differential viability (reversal) in experiment [6] (H69AR cells + 2 uM doxorubicin) is 0.655% (inactive). The inhibition was -7.26% (inactive) in experiment [7] and 2.54% (inactive) in experiment [8].

Turning to `CCc1cc(=O)oc2cc(OC(C)=O)cc(OC(C)=O)c12`, the viability in experiment [1] is 116%; in experiment [3], 116% (inactive); in experiment [4] it was 76.8% (inactive); in experiment [5] it was 95.1% (inactive); in experiment [6] (setting [9]) it was 105%; in experiment [6] (setting [10]), 95.1%. Moreover, the Her2 level in experiment [2] is 74% (inactive). Further, in experiment [6] (H69AR cells + 2 uM doxorubicin), the differential viability (reversal) was -9.96% (inactive). For the same molecule, the inhibition was -7.37% (inactive) in experiment [7] and -5.5% (inactive) in experiment [8].

With `NC(=O)c1ccccc1NC(=O)CCCN1C(=O)CCC1=O`, the viability in experiment [1] was 101%; in experiment [3] it was 101% (inactive); in experiment [4] it was 92.9% (inactive); in experiment [5], 95.6% (inactive); in experiment [6] (setting [9]), 85%; in experiment [6] (setting [10]), 95.6%. In experiment [2], the Her2 level is 83.5% (inactive). Further, the differential viability (reversal) in experiment [6] (H69AR cells + 2 uM doxorubicin) was 10.6% (inactive). Also, the inhibition in experiment [7] was -6.89% (inactive); in experiment [8] it was -1.9% (inactive).

Turning to `CCOC(=O)c1oc2cccc(OC(C)=O)c2c1C`, the viability in experiment [1] is 106%; in experiment [3] it was 106% (inactive); in experiment [4], 89.9% (inactive); in experiment [5], 85.6% (inactive); in experiment [6] (setting [9]), 86.5%; in experiment [6] (setting [10]), 85.6%. Moreover, in experiment [2], the Her2 level is 82% (inactive). Moreover, the differential viability (reversal) in experiment [6] (H69AR cells + 2 uM doxorubicin) is -0.89% (inactive). Also, the values for the inhibition in experiment [7] and in experiment [8] were -5.6% (inactive) and 3.11% (inactive), respectively.

Consider `O=S1(=O)N=C(Nc2nc3c(s2)CCCC3)c2ccccc21`, for which the viability is 82% in experiment [1]; 82% (inactive) in experiment [3]; 85.4% (inactive) in experiment [4]; 78.9% (inactive) in experiment [5]; 82.7% in experiment [6] (setting [9]); 78.9% in experiment [6] (setting [10]). Moreover, the Her2 level in experiment [2] was 112% (inactive). Also, the differential viability (reversal) in experiment [6] (H69AR cells + 2 uM doxorubicin) was -3.82% (inactive). Also, the inhibition is 0.93% (inactive) in experiment [7] and -7.62% (inactive) in experiment [8].

On to `COc1ccc(OC)c(C(=O)CSc2nnc(-c3ccc(OC)c(OC)c3)o2)c1`, for which the viability is 104% in experiment [1]; 104% (inactive) in experiment [3]; 75.9% (inactive) in experiment [4]; 74.5% (inactive) in experiment [5]; 73.7% in experiment [6] (setting [9]); 74.5% in experiment [6] (setting [10]). For the same molecule, in experiment [2], the Her2 level was 104% (inactive). The differential viability (reversal) in experiment [6] (H69AR cells + 2 uM doxorubicin) was 0.865% (inactive). Moreover, the inhibition was -5.32% (inactive) in experiment [7] and -8.85% (inactive) in experiment [8].

Turning to `c1ccc(CC2CCN(C(c3cccs3)c3nnnn3C3CCCC3)CC2)cc1` (stereo not given), the viability in experiment [1] was 102%; in experiment [3] it was 102% (inactive); in experiment [4] it was 91.9% (inactive); in experiment [5], 93.4% (inactive); in experiment [6] (setting [9]), 93.7%; in experiment [6] (setting [10]), 93.4%. In addition, in experiment [2], the Her2 level is 128% (inactive). Moreover, in experiment [6] (H69AR cells + 2 uM doxorubicin), the differential viability (reversal) was -0.24% (inactive). In addition, the inhibition in experiment [7] was 1.92% (inactive); in experiment [8] it was -0.63% (inactive).

`COc1ccc(CN2C(=O)c3cccnc3C2Nc2cc(Cl)ccc2OC)cc1` (stereo not given): the viability in experiment [1] is 84.5%; in experiment [3], 84.5% (inactive); in experiment [4] it was 85% (inactive); in experiment [5], 93.2% (inactive); in experiment [6] (setting [9]), 92.5%; in experiment [6] (setting [10]), 93.2%. Besides, the Her2 level in experiment [2] was 110% (inactive). Further, in experiment [6] (H69AR cells + 2 uM doxorubicin), the differential viability (reversal) was 0.7% (inactive). The inhibition was 2.67% (inactive) in experiment [7] and -1.8% (inactive) in experiment [8].

In the case of `CNC(=O)CSc1nnc(-c2ccc(S(=O)(=O)N3CCCC3)cc2)n1-c1cccc(C)c1C`, the viability in experiment [1] is 79.5%; in experiment [3], 79.5% (inactive); in experiment [4] it was 86.4% (inactive); in experiment [5], 88.9% (inactive); in experiment [6] (setting [9]) it was 77.2%; in experiment [6] (setting [10]), 88.9%. Besides, the Her2 level in experiment [2] was 78.5% (inactive). In experiment [6] (H69AR cells + 2 uM doxorubicin), the differential viability (reversal) is 11.7% (inactive). Further, the inhibition in experiment [7] was -4.86% (inactive); in experiment [8], -1.15% (inactive).

Consider `COc1cccc(OC)c1OCCNCCO`, for which the viability is 126% in experiment [1]; 126% (inactive) in experiment [3]; 85.7% (inactive) in experiment [4]; 96% (inactive) in experiment [5]; 84.8% in experiment [6] (setting [9]); 96% in experiment [6] (setting [10]). Moreover, the Her2 level in experiment [2] is 98% (inactive). In experiment [6] (H69AR cells + 2 uM doxorubicin), the differential viability (reversal) was 11.2% (inactive). The inhibition in experiment [7] is -1.82% (inactive); in experiment [8], 0.33% (inactive).

As to `CN(C)C(=O)c1ccc(COc2ccccc2Br)o1`, the viability was 110% in experiment [1]; 110% (inactive) in experiment [3]; 88.5% (inactive) in experiment [4]; 90.7% (inactive) in experiment [5]; 77.8% in experiment [6] (setting [9]); 90.7% in experiment [6] (setting [10]). Moreover, the Her2 level in experiment [2] was 84% (inactive). In addition, the differential viability (reversal) in experiment [6] (H69AR cells + 2 uM doxorubicin) is 13% (inactive). The inhibition in experiment [7] is -9.05% (inactive); in experiment [8], 0.48% (inactive).

Turning to `O=C(Nc1cccc(F)c1)c1ccc2c(c1)OCO2`, the viability is 97.5% in experiment [1]; 97.5% (inactive) in experiment [3]; 103% (inactive) in experiment [4]; 97.1% (inactive) in experiment [5]; 83.7% in experiment [6] (setting [9]); 97.1% in experiment [6] (setting [10]). Moreover, the Her2 level in experiment [2] was 106% (inactive). Also, the differential viability (reversal) in experiment [6] (H69AR cells + 2 uM doxorubicin) was 13.4% (inactive). Also, the inhibition in experiment [7] was -2.63% (inactive); in experiment [8], -3.44% (inactive).

Take `CCCC1CC(C)(C(=O)Cn2[nH]c(=O)ccc2=O)OC1=O` (stereo not given): the viability in experiment [1] is 84%; in experiment [3], 84% (inactive); in experiment [4], 105% (inactive); in experiment [5] it was 91.8% (inactive); in experiment [6] (setting [9]), 95.4%; in experiment [6] (setting [10]), 91.8%. In addition, the Her2 level in experiment [2] is 95.5% (inactive). Also, the differential viability (reversal) in experiment [6] (H69AR cells + 2 uM doxorubicin) is -3.6% (inactive). Further, the inhibition in experiment [7] is -4% (inactive); in experiment [8], 5.08% (inactive).
